The values that follow come from ChEMBL document CHEMBL5576140, “Computational Design of Pore-Forming Peptides with Potent Antimicrobial and Anticancer Activities” (J Med Chem, 2024).

Assay [1] relates to A498. The experiment in a line: Anti-cancer activity against human A498 cells incubated for 72 hrs by Cell Titer Glo assay. Type of assay: functional, cell-based. The settings on record: A498, 72 h.
Assay [2] concerns HCT-116. The experiment in a line: pH-dependent anticancer activity against human HCT-116 cells in RPMI medium at 10 uM incubated for 1 hr. Type of assay: functional, cell-based. The gist of the method: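 Cells cultured in RPMI, DMEM or PBS, each adjusted to pH 8, 7 or 6, plus one unadjusted (~7.6). Peptide at 10 μM for only 1 h, to limit pH drift from CO₂-bicarbonate buffering. Cell viability read. Controls were melittin, ampicillin and PBS. Two independent repetitions; effects analysed by ANOVA.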

Activity calls are given as the source filed them. The calls are words filed in the database; no cut-off is given here.

In assay [1], H-KKKKLKKILKKLFQFINQLDNQLQDIKQNK-NH2 had an IC50 of 1000 nM. For the same substance, the result in assay [2] was Active.
